STAT1 act: increases IFN-gamma driven STAT1 reporter signal | NIH 3T3 STAT1-luciferase reporter, luminescence; 100% = IFN-gamma alone, no compound | activation (% of control), % at 5.5 µM | hit rate 2.6% among 200,000;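 active = activation above the screen-wide mean activation plus 3 SD, cut at about 130% in these data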
FLuc stim CS: firefly luciferase counter-screen for stimulation assays. ATPlite luciferase biochemical, luminescence, 10 min; 0 = ATP-free wells, 1 = DMSO control. activation factor at 10 µM. 200,000 tested, under 10 active. P08659;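 active = luciferase activation factor, scaled between plate controls, of at least 2 with compound at 10 µM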
Target sequence (P08659 whole entry, looked up): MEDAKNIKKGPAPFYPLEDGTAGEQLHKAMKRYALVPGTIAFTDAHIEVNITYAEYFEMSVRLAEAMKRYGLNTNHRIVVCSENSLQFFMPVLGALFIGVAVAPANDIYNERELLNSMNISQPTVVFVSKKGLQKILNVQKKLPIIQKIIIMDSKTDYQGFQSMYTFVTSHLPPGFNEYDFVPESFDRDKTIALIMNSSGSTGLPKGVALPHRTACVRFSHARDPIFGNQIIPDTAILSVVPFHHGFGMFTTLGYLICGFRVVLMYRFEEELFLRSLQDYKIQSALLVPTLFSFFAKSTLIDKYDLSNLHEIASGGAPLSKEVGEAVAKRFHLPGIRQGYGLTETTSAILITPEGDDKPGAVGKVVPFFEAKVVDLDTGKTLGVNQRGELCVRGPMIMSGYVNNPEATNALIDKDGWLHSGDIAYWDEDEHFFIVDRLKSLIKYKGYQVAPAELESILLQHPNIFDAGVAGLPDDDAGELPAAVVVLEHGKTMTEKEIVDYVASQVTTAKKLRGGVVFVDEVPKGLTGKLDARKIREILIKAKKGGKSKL
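Material: Luciferase/luciferin reagent mix | Doses: Test compounds dosed from 2 mM stocks in 100% DMSO | Timing: 10 min incubation after luciferase reagent addition, room temperature | Measured by: Luminescence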
FLuc inh counter: Photinus pyralis luciferase inhibition counter-screen; P08659; inhibition, % at 10 µM; AID 1006; ATPLite firefly luciferase biochemical luminescence, 10 min; hit rate 1.5% among 200,000;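 active = inhibition above about 50% when tested at 10 µM, limit read from the data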
APP 5'UTR act: APP 5'UTR luciferase reporter activation. hit rate 1% among 190,000. activation, % at 2 µM. SH-SY5Y APP 5'UTR luciferase reporter, luminescence; zero percent = DMSO vehicle wells. AID 1276;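 active = activation above a set limit, based on mean plus 3 SD of controls, cut at about 140% in these data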
NF-kB neuron act: compounds increasing NF-kB expression in human neuronal cells; NF-kB reporter expression; stronger effect = higher value; fold change at 12.5 µM; hit rate 1.6% among 190,000; AID 1239; in the data active = fold change above about 3.3
Numbers stand for hits; i = inactive; nt = no result given. The list is not random: actives were taken first. Their share in the collection is about 4.1%.

SMILES	STAT1 act	FLuc stim CS	FLuc inh counter	APP 5'UTR act	NF-kB neuron act
O=S1(=O)N=C(Nc2ccc(N3CCOCC3)c(Cl)c2)c2ccccc21	146	i	i	i	i
CCCOC(=O)CSc1nnc(-c2ccc(Cl)cc2Cl)o1	i	i	i	i	i
Cc1c(/C=C/C(=O)c2ccccc2)cnn1C	i	i	i	i	i
O=C(OCc1cccc(F)c1)c1ccc2c(c1)-c1ccccc1C2=O	i	i	i	i	i
CC(C)C(c1nnnn1C(C)(C)C)N1CCC(Cc2ccccc2)CC1 (stereo not drawn)	i	i	i	i	i
O=C(c1cnccn1)N1CCc2ccccc2C1	i	i	i	i	i
CCN(CC)C(=O)C(=O)c1cn(CCOc2ccccc2)c2ccccc12	i	i	i	i	i
Clc1cccc(/C=N/Nc2nnc(Cl)c3ccccc23)c1	i	i	i	i	i
CN=c1scc(C)n1/N=C/c1ccc(O)c(O)c1O	i	i	97	i	i
CC(C)C(=O)Nc1nc2ccc(S(C)(=O)=O)cc2s1	i	i	i	i	i
COc1cc(OC)cc(C(=O)/C=C2\Sc3ccccc3N2C)c1	131	i	i	i	i
Cc1cccc(OCC(=O)Nc2ccc3nc(C)sc3c2)c1	i	i	i	i	i
COc1ccc(/C=C/C(=O)c2ccccc2O)cc1	i	i	i	i	5
Cc1ccc(-c2nc3cc(Cl)ccc3o2)cc1	162	i	86	i	8.5
Cc1ccc(C)c(OCC(=O)O/N=C(\N)c2ccccn2)c1	135	i	i	i	6.2
CCOC(=O)c1sc2nc3c(SCC(=O)O)cc(C(=O)c4cc(F)ccc4O)cn3c(=O)c2c1C	i	i	50.6	i	i
Cc1ccc(/C=C/C(=O)OCC(=O)Nc2cccc(S(=O)(=O)N(C)C)c2)o1	i	i	i	i	i
Cc1ccsc1/C=N/Nc1nc(=O)[nH]nc1C	i	i	52	i	i
Cc1cc2ncc(-c3ccc(Cl)cc3)cn2n1	135.6	i	55.8	188.0	4.89
Oc1c(C(Nc2ccccn2)c2ccccn2)ccc2cccnc12 (stereo not drawn)	i	i	i	i	7
Cc1ccsc1/C=N/Nc1ncc(Cl)cc1Cl	140	i	i	nt	i
CN(C)/C=C/C(=O)c1ccc(Oc2ccccc2)cc1	135.3	i	75.0	i	i
O=C(/C=C/c1ccc(Br)cc1)c1ccco1	i	i	i	i	i
COc1ccc(NC(=O)Nc2ccc(N(C)C)cc2)cc1	137	i	i	i	i
COc1ccc(NC(=O)c2oc3ccccc3c2NC(=O)C2CC2)cc1	i	i	i	i	i
SMILES	STAT1 act	FLuc stim CS	FLuc inh counter	APP 5'UTR act	NF-kB neuron act
COc1cccc(-c2cc(C(=O)N3C(C)CCCC3C)no2)c1 (stereo not drawn)	136	i	i	i	3.3
Cc1ccc(C(=O)Nc2cc3c(cc2Cl)OCCCO3)cc1	155	i	i	i	4.1
COc1ccc(-c2cn3nc4c(nc3n2)CCCC4)cc1	i	i	68	i	i
Cc1cc(C)nc(N(C#N)Cc2cccc(Cl)c2)n1	i	i	i	i	i
N/C(=N\OC(=O)CCC1CCCC1)c1cccnc1	i	i	74	i	i
CC(=O)c1cccc(NC(=S)NC(=O)c2ccc(C)cc2Cl)c1	131	i	i	i	i
CC1Oc2ccccc2C=C1/C=N/NC(=O)c1ccccc1O (stereo not drawn)	i	i	78	i	i
C=COC(=O)CSc1nc(-c2cccs2)ccc1C#N	136	i	i	i	i
Cc1cc(=O)oc(C)c1C(=O)NC1CCCCCCC1	i	i	i	i	i
CCOC(=O)c1c(C)[nH]c(N=Nc2ccccc2)c1C	i	i	i	i	3.47
O=C(Nc1ccccn1)c1cc2ccccc2o1	i	i	94.6	i	i
CN(C)c1ccc(NC(=O)C(=O)NCCOc2ccccc2)cc1	i	i	i	i	i
CC(=O)c1cccc(NC(=O)c2cnn3ccccc23)c1	129	i	i	nt	3.4
O=C(NCc1ccco1)/C(=C\c1cccnc1)NC(=O)c1ccccc1F	i	i	i	i	i
Clc1ccccc1CSc1ncn(-c2ccccc2)n1	131	i	i	i	i
COc1ccc2nc(Nc3ccccc3OC)sc2c1	i	i	87	202	7.9
CC(C)NC(=O)CSc1nc(N)c(NC(=O)c2ccco2)c(=O)[nH]1	i	i	i	i	i
COc1ccc(Nc2nc(C)c(-c3ccccc3)s2)cc1	156	i	i	i	i
COc1ccc(/C=N/NC(=S)Nc2ccccc2)cc1	133	i	i	i	i
CC1(C)CC(=O)C=C(C(=O)N2CCCC(C(=O)c3cccc(Cl)c3)C2)O1 (stereo not drawn)	i	i	i	i	i
CN1CCc2c(C#N)c(N3CCCCC3)nc(NCc3ccccc3)c2C1	i	i	i	i	i
CCOc1ccc(C2N(c3ccc(F)cc3)C(=O)C3CCCN32)cc1OC (stereo not drawn)	i	i	i	i	i
CCC(C(=O)NC1CCCCC1)n1c(SCc2cccc(F)c2)nc2ccncc21 (stereo not drawn)	i	i	i	i	i
Cc1ccc(-n2c(Cc3cccn3C)nnc2SCC(=O)NCc2ccc3c(c2)OCO3)cc1	i	i	i	i	i
COCCOC(=O)/C=C1/NC(=O)CS1	i	i	i	i	i
SMILES	STAT1 act	FLuc stim CS	FLuc inh counter	APP 5'UTR act	NF-kB neuron act
N#C/C(=N\Nc1cccc(F)c1)C(=N)N1CCCCCC1	145	i	62	150	5.2
Cc1ccnc(SCc2nc3ccccc3s2)n1	130	i	i	i	i
CCOC(=O)c1c(NC(=O)c2nn(C)cc2[N+](=O)[O-])sc(C)c1C	i	i	i	i	i
O=C(CCN1C(=O)c2ccccc2C1=O)N1CCC(c2ccccc2)C1 (stereo not drawn)	i	i	i	i	i
CC(=O)NNc1ncnc2c1cnn2-c1ccc(C)c(C)c1	i	i	i	i	i
O=C(Oc1cccc2c(O)cccc12)c1ccccc1	i	i	i	i	i
O=c1c2c3c(sc2nc2n1CCCCC2)CCCC3	143	i	i	i	4.1
NC(=O)c1c(NC(=S)Nc2ccc(F)cc2)sc2c1CCCC2	i	i	i	i	i
CC(C)(C)S(=O)(=O)c1cnc2c(-c3ccsc3)cnn2c1N	132	i	i	i	i
COCCNC(C(=O)Nc1cc(Cl)cc(Cl)c1)c1ccccc1 (stereo not drawn)	i	i	i	i	i
CNc1nc(-c2ccc3c(c2)CCN3C(=O)c2ccccc2C)cs1	145.4	i	i	193.2	3.79
O=C(NC(=S)NCCN1CCOCC1)c1ccc(Cl)cc1	i	i	i	i	i
CC(=O)c1sc(NC(=O)c2ccccc2F)nc1C	i	i	i	i	3.5

Compound activity deposited in PubChem BioAssay by several laboratories.
